Active and inactive are the calls of the source. No cut-off for these calls is given here.

The nature of data set [1]: Antiproliferative activity against human BT94 cells incubated for 9 to 12 days by IncuCyte zoom live-cell imaging analysis. In kind it is functional, cell-based.
A short description of data set [2]: Antiproliferative activity against human G637 cells incubated for 9 to 12 days by IncuCyte zoom live-cell imaging analysis. Type of data set: functional, cell-based. The method, boiled down:
(§1)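 Adherent GSC lines on poly-L-ornithine/laminin in serum-free EGF/bFGF medium were exposed to nine concentrations from 3 nM to 30 µM, with three technical replicates per dose. Exposure lasted 9–20 days until DMSO controls were confluent, with drug-containing medium refreshed every 5 days. IncuCyte confluence was normalized to DMSO. Curves were built at the 95th percentile of DMSO time-to-confluence, and AAC was derived with PharmacoGx.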

The test system of a further data set is G561. Kind of data set: Inhibition of cell growth in human G561 cells pretreated with compound for 14 days followed by compound washout and measured after 14 days. Type of data set: functional, cell-based. To be noted: time 14.0 day. The method, boiled down: (§2)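 GSC lines were treated with 1 µM for 14 days. Compound was then washed out, and growth was followed for a further 14 days.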

The nature of data set [3]: Antiproliferative activity against human G613 cells incubated for 9 to 12 days by IncuCyte zoom live-cell imaging analysis. Type of data set: functional, cell-based. The method, boiled down: as §1
Data set [4] deals with G411. The data set can be described thus: Inhibition of cell growth in human G411 cells pretreated with compound for 14 days followed by compound washout and measured after 14 days. Type of data set: functional, cell-based. To be noted: time 14.0 day. The method, boiled down:
as §2

A short description of data set [5]: Antiproliferative activity against human G567 cells incubated for 9 to 12 days by IncuCyte zoom live-cell imaging analysis. Type of data set: functional, cell-based. In a few lines:
as §1

The nature of data set [6]: Antiproliferative activity against human G584 cells incubated for 9 to 12 days by IncuCyte zoom live-cell imaging analysis. Type of data set: functional, cell-based. The method, boiled down: as §1
The nature of data set [7]: Antiproliferative activity against human G719 cells incubated for 9 to 12 days by IncuCyte zoom live-cell imaging analysis. Type of data set: functional, cell-based. In a few lines: as §1
A short description of data set [8]: Antiproliferative activity against human BT189 cells incubated for 9 to 12 days by IncuCyte zoom live-cell imaging analysis. Type of data set: functional, cell-based.
For data set [9], the target named is Protein arginine N-methyltransferase 5 (Homo sapiens) (UniProt O14744). The data set can be described thus: Inhibition of PRMT5 in human G797 cells assessed as reduction in SDMA level at 1 uM after 7 days by Western blot analysis. In kind it is cell-based. The following applies: time 7.0 day. A general note: A western blot detects proteins with antibodies after separation by electrophoresis.

The nature of data set [10]: Antiproliferative activity against human BT143 cells incubated for 9 to 12 days by IncuCyte zoom live-cell imaging analysis. Type of data set: functional, cell-based.
Data set [11] is described as follows: Antiproliferative activity against human G571 cells incubated for 9 to 12 days by IncuCyte zoom live-cell imaging analysis. Type of data set: functional, cell-based. The method, boiled down:
as §1

Data set [12] can be described thus: Antiproliferative activity against human BT301 cells incubated for 9 to 12 days by IncuCyte zoom live-cell imaging analysis. Type of data set: functional, cell-based.
The test system of another data set is G837. Kind of data set: Inhibition of cell growth in human G837 cells pretreated with compound for 14 days followed by compound washout and measured after 14 days. In kind it is functional, cell-based. To be noted: time 14.0 day. The method, boiled down:
as §2

Data set [13] in a line: Antiproliferative activity against human G752 cells incubated for 9 to 12 days by IncuCyte zoom live-cell imaging analysis. In kind it is functional, cell-based. The method, boiled down: as §1
For data set [14], the system named is G583. The data set can be described thus: Inhibition of colony formation in human G583 cells assessed as reduction in sphere forming capacity at 1 uM incubated for 14 days by limiting dilution assay. In kind it is functional, cell-based. To be noted: time 14.0 day. In a few lines:
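Each GSC line was seeded on non-adherent 96-well plates in 1:2 serial dilutions from 2000 to 4 cells per well, six replicates per dilution, in adherent-culture medium. Treatment was 1 µM, with SGC2096 and DMSO as controls, added on day 1 and replenished weekly. Wells were scored for spheres at 1 and 2 weeks, and sphere frequency was estimated by ELDA (single-hit model). n = 3.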

Data set [15] deals with G583. Kind of data set: Inhibition of cell growth in human G583 cells pretreated with compound for 14 days followed by compound washout and measured after 14 days. Type of data set: functional, cell-based. To be noted: time 14.0 day. The method, boiled down: as §2
A short description of data set [16]: Antiproliferative activity against human BT67 cells incubated for 9 to 12 days by IncuCyte zoom live-cell imaging analysis. In kind it is functional, cell-based.
Data set [17] can be described thus: Antiproliferative activity against human BT238 cells incubated for 9 to 12 days by IncuCyte zoom live-cell imaging analysis. In kind it is functional, cell-based.
Data set [18] deals with G411. The data set can be described thus: Induction of senescence in human G411 cells at 1 uM after 5 days by SA-beta-galactosidase based assay. In kind it is functional, cell-based. To be noted: time 5.0 day. In a few lines: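 GSCs were treated at 1 µM for 5 days, with SGC2096 and DMSO as controls and n = 3. Cells were fixed in 4% paraformaldehyde for 5 min at RT, stained overnight with SA-β-gal solution, and counterstained with nuclear fast red. Blue cells were counted as a fraction of total cells.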

The nature of data set [19]: Toxicity in NSG mouse assessed as body weight loss at 50 mg/kg, po administered as 3 days on and 4 days off schedule and measured upto 8 weeks. Type of data set: organism-based. The following applies: in vivo, 1344 h. In a few lines: (§3)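 NSG mice, 3 per group, dosed orally in weekly cycles of 3 days on and 4 days off. Weight and condition were recorded twice weekly. Mice losing more than 20% body weight were sacrificed.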

The test system of data set [20] is G411. Kind of data set: In vivo inhibition of PRMT5 in human G411 cells xenografted in NSG mouse assessed as reduction in SDMA level at 50 mg/kg, po administered as 3 days on and 4 days off schedule for 4 cycles. In kind it is functional, organism-based. The following applies: time 28.0 day. In a few lines:
(§4)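 Female NSG mice aged 5–10 weeks received 2 × 10^4 G411 GSCs stereotaxically into the forebrain (2 mm lateral, 1 mm posterior to bregma, 3 mm deep). From 1 week post-implant, mice got 50 mg/kg by oral gavage in 1% HEC/0.25% Tween 80/0.05% antifoam, 3 days on/4 off, for 4 cycles or until endpoint. Endpoint brains went to H&E; tumor tissue went to SDMA western blot.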
On the technique in general: In xenograft studies the graft and the host belong to different species.

The test system of data set [21] is G411. Kind of data set: Antitumor activity against human G411 xenografted in NSG mouse assessed as mean survival time at 50 mg/kg, po administered as 3 days on and 4 days off schedule for 4 cycles (reference value: 30 days). To be noted: time 28 day. Type of data set: functional. In a few lines:
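Female NSG mice, 5–10 weeks old, 12 per group. 2 × 10^4 G411 cells were injected stereotactically into the forebrain, 3 mm deep. Oral gavage started 1 week later in vehicle of 1% HEC/0.25% Tween 80/0.05% antifoam, given daily for 3 days then 4 days off, for 4 cycles or until end point. Mice were euthanized at neurological symptoms with domed head. Survival was compared by log-rank test.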

Data set [22] can be described thus: Drug concentration in NSG mouse brain at 100 mg/kg, po measured after 24 hrs. Type of data set: ADME, organism-based. To be noted: read-out: Ct. The method, boiled down: (§5)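 Single oral gavage to NSG mice (n = 3) at 25, 50 or 100 mg/kg; a 10× DMSO stock was diluted into 1% HEC/0.25% Tween 80/0.05% antifoam. Sacrifice at 24 h. Plasma came from cardiac-puncture blood. Brains were taken after PBS transcardiac perfusion and flash frozen. LC-MS quantitation used a 10-point standard curve of 10–10,000 ng/mL.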

Data set [23] can be described thus: Toxicity in NSG mouse assessed as body weight loss at 50 mg/kg, po administered every other day for 3 weeks. Type of data set: organism-based. The following applies: in vivo, 504 h.
A short description of data set [24]: Drug concentration in NSG mouse plasma at 100 mg/kg, po measured after 24 hrs. In kind it is ADME, organism-based. The method, boiled down: as §5
Data set [25] is described as follows: Antiproliferative activity against human BT50 cells incubated for 9 to 12 days by IncuCyte zoom live-cell imaging analysis. In kind it is functional, cell-based.
Data set [26] deals with G411. Kind of data set: Antitumor activity against human G411 cells xenografted in NSG mouse assessed as reduction in dense cell growth at 50 mg/kg, po administered as 3 days on and 4 days off schedule for 4 cycles. To be noted: time 28.0 day. Type of data set: functional, organism-based. In a few lines: as §4
Data set [27] is described as follows: Toxicity in NSG mouse assessed as tolerability at 50 mg/kg, po administered as 3 days on and 4 days off schedule and measured upto 8 weeks. In kind it is organism-based. To be noted: in vivo, 1344 h. In a few lines:
as §3

Protein arginine N-methyltransferase 5 (Homo sapiens), sequence (O14744 whole entry): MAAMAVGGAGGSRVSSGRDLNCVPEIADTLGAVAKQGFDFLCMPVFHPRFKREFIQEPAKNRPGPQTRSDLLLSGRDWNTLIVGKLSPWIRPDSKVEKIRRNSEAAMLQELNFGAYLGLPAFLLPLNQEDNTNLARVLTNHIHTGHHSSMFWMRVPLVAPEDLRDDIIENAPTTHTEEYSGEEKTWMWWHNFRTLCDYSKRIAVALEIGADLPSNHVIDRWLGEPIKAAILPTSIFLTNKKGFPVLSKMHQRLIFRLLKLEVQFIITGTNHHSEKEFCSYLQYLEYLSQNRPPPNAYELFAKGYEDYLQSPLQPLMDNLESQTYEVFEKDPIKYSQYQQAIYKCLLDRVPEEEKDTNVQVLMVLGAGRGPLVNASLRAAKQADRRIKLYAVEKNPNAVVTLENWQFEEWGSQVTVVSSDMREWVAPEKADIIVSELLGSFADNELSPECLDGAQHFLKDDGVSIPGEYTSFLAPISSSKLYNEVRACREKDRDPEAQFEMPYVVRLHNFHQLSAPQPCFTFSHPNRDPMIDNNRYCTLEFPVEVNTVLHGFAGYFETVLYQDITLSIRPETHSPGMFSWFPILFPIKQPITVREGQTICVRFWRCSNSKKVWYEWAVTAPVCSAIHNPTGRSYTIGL

As for `O=C(NC[C@H](O)CN1CCc2ccccc2C1)c1ccnc(NC2CCC2)c1`, the IC50 (as a rule, the midpoint of a concentration-inhibition curve) was found to be 60 nM in data set [1]; 340 nM in data set [2]; 19200 nM in data set [3]; 29300 nM in data set [5]; 39000 nM in [6]; 9230 nM in data set [7]. The half-inhibitory concentration (IC50) in data set [8] came to 110 nM; in [10] it was 600 nM; in data set [11], 45600 nM; in data set [12], 100 nM; in data set [16], 50 nM; in data set [17] it was 150 nM. In addition, the inhibition entry with G561, with G411 [4] and in the data set with G837 was “inactive” in each case. The inhibition entry (in [9]; with G583 [14]; in the data set with G583 [15]) was “Active” in each case. Besides, the half-maximal effective concentration (EC50) – broadly, the concentration giving half of the maximal effect – in data set [13] was 50 nM. Also, in the data set on G411 [18], the result was Active.
As for `Nc1ncnc2c1ccn2[C@@H]1O[C@H]([C@H](O)c2ccccc2)[C@@H](O)[C@H]1O`, the Activity is recorded as less than 10% in data set [19], more than 20% in [23] and “Non-Toxic” in [27]. The inhibition result (with G411 [20]; in [9]; with G583 [14]) was “Active” throughout. The Time with G411 [21] was 37 days. Further, the figures for the concentration at 24 h in [22] and in data set [24] were 269 nM and 159 nM, respectively. Further, the half-inhibitory concentration (IC50) in [10] amounted to 160 nM; in data set [25], 20 nM. The outcome in the data set with G411 [26] and in the data set on G411 [18] was Active.

The record behind these values is ChEMBL document CHEMBL5653632, “PRMT5 inhibition disrupts splicing and stemness in glioblastoma” (Nat Commun, 2021).
